# PubChem BioAssay
# The source made the active and inactive calls.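 The calls were made as follows, unless noted: active = viability increase at or above a cutoff of the median across tested compounds plus 3 SD (cut at about 8.5% in these data, passing the limit was not always enough); inconclusive = some gains above the cutoff, reason not given; inactive = the rest.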
# Experiment: Restrictive medium S. cerevisiae growth inhibition, OD615, pilot screen of yeast lifespan reduction project, restrictive growth control (AID 706;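 active = growth inhibition above a set limit, 3 SD over mean compound inhibition, in both replicates, cut at about 43% in these data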;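 also: modified DeaD lifespan yeast strain shifted to restrictive glucose medium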)
# Conditions: OD615, 48 h, at 10 µM, stronger effect = higher value
# Summary of the method: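 Material: modified S. cerevisiae; buffer or medium: CSMM-D glucose medium; doses: one concentration, 10 µM final, 0.25% DMSO; incubation: 48 h compound exposure at 30 °C; detection: optical density at 615 nm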
row,SMILES,growth inhibition
1,O=C(OCN1C(=O)c2ccccc2C1=O)C1CCCCC1,-9.12% (inactive)
2,Cc1ccc2cccc(SCC(=O)N3CCOCC3)c2n1,24.3% (inactive)
3,c1ccn2c(SCc3ccc4c(c3)OCCO4)nnc2c1,12.2% (inactive)
4,c1ccc(C(Cc2nc(-c3ccccn3)no2)c2ccccc2)cc1,12.9% (inactive)
5,COC(=O)C(C)Sc1nnc2n(-c3cccc(C)c3)c(=O)c3c4c(sc3n12)CCCC4 (stereo not given),16.4% (inactive)
6,Cc1ccc(-c2noc(CN3C(C)CCCC3C)n2)cc1 (stereo not given),4.79% (inactive)
7,CCn1c(SCC(=O)Nc2ccc(Cl)cc2)nnc1C1CC1,1.14% (inactive)
8,COc1ccc(C2CC(c3ccco3)n3ncnc3N2)cc1 (stereo not given),1.61% (inactive)
9,COc1ccc(NC(=O)c2cc(C3CC3)on2)c(OC)c1,9.96% (inactive)
10,COc1cc(OC)c2c(c1)OC(c1ccc(OC)c(OC)c1)C(O)C2=O (stereo not given),-14.9% (inactive)
11,N#CCCN(Cc1cccnc1)C(=O)Nc1ccc(Cl)c(Cl)c1,-14.9% (inactive)
12,O=C(c1cccc(F)c1)N1CCc2ccccc21,-20.4% (inactive)
13,COc1ccc(NC(=O)C2CCCCN2S(=O)(=O)c2ccc(F)cc2)cc1 (stereo not given),-18.4% (inactive)
14,CCN(CC)C(=O)Cn1ncc2c1-c1ccccc1OC2,-11.6% (inactive)
15,Cn1c(=O)oc2cc(S(=O)(=O)NC3CCN(Cc4ccccc4)CC3)ccc21,-3.98% (inactive)
16,COCCOC(=O)c1[nH]c2c(c1C)C(=O)CC(c1ccco1)C2 (stereo not given),-15.1% (inactive)
17,COc1ccccc1NC(=O)N(C1CCCC1)C1CCN(C(C)=O)CC1,-27.4% (inactive)
18,COc1cc(C(=O)Nc2cccc(-c3nncn3C)c2)cc(OC)c1OC,4.63% (inactive)
19,CCCCN(CC)CCNC(=O)c1cc2c(C)nc3ccccc3c2o1,1.23% (inactive)
20,Clc1ccc(SCCCCn2ccnc2)cc1,-14.2% (inactive)
21,CCOC(=O)N1CCC(N2C(=O)c3ccccc3C2Nc2cc(Cl)c(OC)cc2OC)CC1 (stereo not given),4.05% (inactive)
22,O=C(Cn1nc(Cc2cccnc2)c2ccccc2c1=O)NCC1CCCO1 (stereo not given),6.33% (inactive)
23,CCn1cc(SCC(=O)NCC2CCCO2)c2ccccc21 (stereo not given),-6.71% (inactive)
24,Cc1noc(C)c1S(=O)(=O)N1CCN(Cc2ccc3c(c2)OCO3)CC1,7.12% (inactive)
25,CCOC(=O)c1ccc(N2Cc3cc(C)c(C)cc3C2)cc1O,-7.42% (inactive)

# Experiment: viability gain of MRP-1-high H69AR cells under doxorubicin, pilot screen, MRP-1 activator project, CellTiter-Glo, duplicate (AID 807);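 also: compound pretreatment 18-22 h then 72 h combined with doxorubicin; 0% = doxorubicin alone and 100% = vehicle without doxorubicin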
# Conditions: H69AR viability with doxorubicin, CellTiter-Glo luminescence; at 10 µM; stronger effect = higher value
row,SMILES,viability increase
1,O=C(NCCN1CCCCCC1)c1ccc(CS(=O)(=O)c2ccc(Br)cc2)o1,-3.11% (inactive)
2,Cc1ccc(S(=O)(=O)NCCOC(=O)Nc2sc(=S)n(C)c2C)cc1,-3.78% (inactive)
3,COc1ccccc1CC(=O)Nc1ccc(OC)c(OC)c1,-0.4% (inactive)
4,CCN(CC)C(=O)C1CCCc2c1[nH]c1ccc(Cl)cc21 (stereo not given),-4.93% (inactive)
5,CCOC(=O)N1CCC(NC(=O)C2CCCN(C(=O)c3cc4sccc4n3C)C2)CC1 (stereo not given),0.63% (inactive)
6,CCOC(=O)c1[nH]c(C)c(C(=O)Nc2ccc(Cl)cc2)c1C,2.64% (inactive)
7,O=C(NC(=O)c1cccc(F)c1)OC[C@@H]1CCCN2CCCC[C@H]12,-0.15% (inactive)
8,COc1ccccc1-n1c(=O)[nH]c2c(C(N)=O)nc(-c3cccnc3)nc21,-7.14% (inactive)
9,CC1(C)CC(=O)c2cnc(NC(=O)Cc3ccc(Cl)cc3)nc2C1,2.03% (inactive)
10,CC(C)(NC(=O)N1CCCC1)c1cccc(C(C)(C)NC(=O)N2CCCC2)c1,-0.99% (inactive)
11,COc1ccc(NC(=O)C2CCCN(S(=O)(=O)c3cccc4cccnc34)C2)cc1OC (stereo not given),-2.32% (inactive)
12,CCOc1ccc(CCN2C(=O)C3C4C=CC(C4)C3C2=O)cc1OCC (stereo not given),-0.38% (inactive)
13,COc1ccc(S(=O)(=O)N2CCN(c3ccc(C)cc3C)CC2)cc1OC,-0.07% (inactive)
14,O=C(C1CCN(c2nnc(-n3cccc3)s2)CC1)N1CCc2ccccc2C1,-1.4% (inactive)
15,CCOc1cc(C2C3=C(CCCC3=O)N(C)C3=C2C(=O)CCC3)cc(Cl)c1O,2.27% (inactive)
16,O=C(OCN1C(=O)c2ccccc2C1=O)C1CCCCC1,-2.19% (inactive)
17,Cc1ccc2cccc(SCC(=O)N3CCOCC3)c2n1,-2.53% (inactive)
18,c1ccn2c(SCc3ccc4c(c3)OCCO4)nnc2c1,-0.85% (inactive)
19,c1ccc(C(Cc2nc(-c3ccccn3)no2)c2ccccc2)cc1,-2.01% (inactive)
20,COC(=O)C(C)Sc1nnc2n(-c3cccc(C)c3)c(=O)c3c4c(sc3n12)CCCC4 (stereo not given),-1.93% (inactive)

row,SMILES,viability increase
1,Cc1ccc(-c2noc(CN3C(C)CCCC3C)n2)cc1 (stereo not given),3.23% (inactive)
2,CCn1c(SCC(=O)Nc2ccc(Cl)cc2)nnc1C1CC1,-4.1% (inactive)
3,COc1ccc(C2CC(c3ccco3)n3ncnc3N2)cc1 (stereo not given),-0.91% (inactive)
4,COc1ccc(NC(=O)c2cc(C3CC3)on2)c(OC)c1,-1.92% (inactive)
5,COc1cc(OC)c2c(c1)OC(c1ccc(OC)c(OC)c1)C(O)C2=O (stereo not given),-1.91% (inactive)
6,N#CCCN(Cc1cccnc1)C(=O)Nc1ccc(Cl)c(Cl)c1,0.83% (inactive)
7,O=C(c1cccc(F)c1)N1CCc2ccccc21,-5.03% (inactive)
8,COc1ccc(NC(=O)C2CCCCN2S(=O)(=O)c2ccc(F)cc2)cc1 (stereo not given),-1.3% (inactive)
9,CCN(CC)C(=O)Cn1ncc2c1-c1ccccc1OC2,0.84% (inactive)
10,Cn1c(=O)oc2cc(S(=O)(=O)NC3CCN(Cc4ccccc4)CC3)ccc21,-1.57% (inactive)
11,COCCOC(=O)c1[nH]c2c(c1C)C(=O)CC(c1ccco1)C2 (stereo not given),-4.07% (inactive)
12,COc1ccccc1NC(=O)N(C1CCCC1)C1CCN(C(C)=O)CC1,-2.01% (inactive)
13,COc1cc(C(=O)Nc2cccc(-c3nncn3C)c2)cc(OC)c1OC,-1.76% (inactive)
14,CCCCN(CC)CCNC(=O)c1cc2c(C)nc3ccccc3c2o1,-3.49% (inactive)
15,Clc1ccc(SCCCCn2ccnc2)cc1,0.79% (inactive)
16,CCOC(=O)N1CCC(N2C(=O)c3ccccc3C2Nc2cc(Cl)c(OC)cc2OC)CC1 (stereo not given),-4.45% (inactive)
17,O=C(Cn1nc(Cc2cccnc2)c2ccccc2c1=O)NCC1CCCO1 (stereo not given),-1.12% (inactive)
18,CCn1cc(SCC(=O)NCC2CCCO2)c2ccccc21 (stereo not given),-1.64% (inactive)
19,Cc1noc(C)c1S(=O)(=O)N1CCN(Cc2ccc3c(c2)OCO3)CC1,-0.42% (inactive)
20,CCOC(=O)c1ccc(N2Cc3cc(C)c(C)cc3C2)cc1O,2.66% (inactive)
